Results as given in ChEMBL document CHEMBL5325390, “1,2,4-Triazole-3-thione analogues with an arylakyl group at position 4 as metallo-β-lactamase inhibitors” (Bioorg Med Chem, 2022).

Target: Metallo-beta-lactamase type 2 (Bacteria) (UniProt C7C422)
Experiment: Inhibition of NDM1 (unknown origin) expressed in Escherichia coli BL21(DE3) assessed as substrate hydrolysis at 100 uM by UV-Vis spectrophotometric analysis relative to control
Settings: not given
How it was run: (§1)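 Single-point screen at 100 or 200 µM inhibitor against purified MBL (1–70 nM) with 150 µM imipenem or meropenem reporter substrate, 50 mM HEPES pH 7.5, 30 °C. Initial hydrolysis rate read by absorbance at 300 nm and compared with the uninhibited reaction. Triplicate.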

Metallo-beta-lactamase type 2 (Bacteria), sequence (C7C422 whole entry): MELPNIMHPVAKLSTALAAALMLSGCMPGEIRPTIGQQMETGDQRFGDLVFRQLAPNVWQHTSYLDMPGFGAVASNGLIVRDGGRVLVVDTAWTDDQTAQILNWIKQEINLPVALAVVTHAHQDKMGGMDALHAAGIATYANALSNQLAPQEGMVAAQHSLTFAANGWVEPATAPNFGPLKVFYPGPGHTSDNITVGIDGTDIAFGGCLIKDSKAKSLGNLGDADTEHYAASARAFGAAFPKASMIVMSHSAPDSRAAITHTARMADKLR

Structure (SMILES)	inhibition [%]
O=C1OC(Cn2c(-c3ccc(-c4ccccc4)cc3)n[nH]c2=S)c2ccccc21 (stereo not given)	< 30
COc1ccc(O)c(-c2n[nH]c(=S)n2CCc2ccc(O)cc2)c1	< 30
O=C1OC(Cn2c(-c3cccc(-c4ccccc4)c3)n[nH]c2=S)c2ccccc21 (stereo not given)	< 30
Sc1nnc(-c2ccccc2)n1-c1ccccc1	< 30
O=C(O)c1ccc(-n2c(S)nnc2-c2ccccc2)cc1	< 30
S=c1[nH]nc(-c2ccccc2)n1CCc1ccccc1	< 30
CC(Cn1c(-c2ccccc2)n[nH]c1=S)c1ccccc1 (stereo not given)	< 30
S=c1[nH]nc(-c2ccc3ccccc3c2)n1CCc1ccccc1	< 30
S=c1[nH]nc(-c2cccc(-c3ccccc3)c2)n1[C@@H]1C[C@H]1c1ccccc1	69
O=C1OC(Cn2c(-c3ccccc3)n[nH]c2=S)c2ccccc21 (stereo not given)	51
O=C(NCc1ccccc1)c1ccccc1CCn1c(-c2ccccc2)n[nH]c1=S	45

Test system: not listed separately
Experiment: Binding affinity to VIM-2 (unknown origin) expressed in Escherichia coli BL21(DE3) assessed as inhibition constant by measuring rate of substrate hydrolysis by UV-Vis spectrophotometric analysis
Settings: not given
How it was run: (§2)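 Purified MBL (1–70 nM) with 150 µM imipenem or meropenem as reporter substrate, 50 mM HEPES pH 7.5, 30 °C. Hydrolysis followed by absorbance at 300 nm without and with inhibitor (0.5 µM–1 mM). Ki from the slope of v0/vi vs [I] under a competitive model, or from Dixon plots varying inhibitor and substrate. […] Triplicate, mean ± SD.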

Structure (SMILES)	Ki [µM]
COc1ccc(O)c(-c2n[nH]c(=S)n2CCc2ccc(O)cc2)c1	3.9
Sc1nnc(-c2ccccc2)n1-c1ccccc1	16

Test system: metallo-β-lactamase VIM-2 (Pseudomonas aeruginosa)
Experiment: Inhibition of VIM-2 (unknown origin) expressed in Escherichia coli BL21(DE3) assessed as substrate hydrolysis at 100 uM by UV-Vis spectrophotometric analysis relative to control
Settings: not given

Structure (SMILES)	inhibition [%]
Oc1ccc(CCn2c(-c3ccccc3-c3ccccc3)n[nH]c2=S)c(O)c1	35
O=C1OC(Cn2c(-c3ccc(-c4ccccc4)cc3)n[nH]c2=S)c2ccccc21 (stereo not given)	< 30
O=C1OC(Cn2c(-c3cccc(-c4ccccc4)c3)n[nH]c2=S)c2ccccc21 (stereo not given)	< 30
S=c1[nH]nc(-c2ccccc2)n1CCc1ccccc1	< 30
CC(Cn1c(-c2ccccc2)n[nH]c1=S)c1ccccc1 (stereo not given)	< 30
S=c1[nH]nc(-c2ccc3ccccc3c2)n1CCc1ccccc1	< 30
S=c1[nH]nc(-c2cccc(-c3ccccc3)c2)n1[C@@H]1C[C@H]1c1ccccc1	< 30
O=C1OC(Cn2c(-c3ccccc3)n[nH]c2=S)c2ccccc21 (stereo not given)	< 30
O=C(NCc1ccccc1)c1ccccc1CCn1c(-c2ccccc2)n[nH]c1=S	< 30

Test system: Klebsiella pneumoniae
Experiment: Antimicrobial synergistic activity against blaVIM-4-producing multidrug-resistant Klebsiella pneumoniae VA416/02 clinical isolate assessed as meropenem MIC at 32 ug/ml by CLSI based broth microdilution method (reference value: 16 ug/ml)
Assay type: functional
Settings: dose 32 µg/ml

Structure (SMILES)	MIC [µg/mL]
COc1ccc(O)c(-c2n[nH]c(=S)n2CCc2ccc(O)cc2)c1	2
S=c1[nH]nc(-c2ccccc2)n1CCc1ccccc1	2
O=C1OC(Cn2c(-c3ccccc3)n[nH]c2=S)c2ccccc21 (stereo not given)	2

Test system: metallo-β-lactamase VIM-4 (Pseudomonas aeruginosa)
Experiment: Inhibition of VIM-4 (unknown origin) expressed in Escherichia coli BL21(DE3) assessed as substrate hydrolysis at 100 uM by UV-Vis spectrophotometric analysis relative to control
Settings: not given

Structure (SMILES)	inhibition [%]
CC(Cn1c(-c2ccccc2)n[nH]c1=S)c1ccccc1 (stereo not given)	< 30
S=c1[nH]nc(-c2ccc3ccccc3c2)n1CCc1ccccc1	< 30
S=c1[nH]nc(-c2cccc(-c3ccccc3)c2)n1[C@@H]1C[C@H]1c1ccccc1	< 30
O=C(NCc1ccccc1)c1ccccc1CCn1c(-c2ccccc2)n[nH]c1=S	< 30

Target: Beta-lactamase VIM-1 (Bacteria, UniProt Q8GDC1)
Experiment: Binding affinity to VIM-1 (unknown origin) expressed in Escherichia coli BL21(DE3) assessed as inhibition constant by measuring rate of substrate hydrolysis by UV-Vis spectrophotometric analysis
Settings: not given
How it was run: as §2

Structure (SMILES)	Ki [µM]
Oc1ccc(CCn2c(-c3ccccc3-c3ccccc3)n[nH]c2=S)c(O)c1	27
COc1ccc(O)c(-c2n[nH]c(=S)n2CCc2ccc(O)cc2)c1	1.6
Sc1nnc(-c2ccccc2)n1-c1ccccc1	3.2
S=c1[nH]nc(-c2ccccc2)n1CCc1ccccc1	3.2
S=c1[nH]nc(-c2ccc3ccccc3c2)n1CCc1ccccc1	3.7
O=C1OC(Cn2c(-c3ccccc3)n[nH]c2=S)c2ccccc21 (stereo not given)	0.75

Test system: Escherichia coli
Experiment: Synergistic antimicrobial activity against blaNDM-1-producing multidrug-resistant Escherichia coli SI-004M clinical isolate assessed as meropenem MIC at 32 ug/ml by CLSI based microdilution method (reference value: 64 ug/ml)
Assay type: functional
Settings: dose 32 µg/ml

Structure (SMILES)	MIC [µg/mL]
S=c1[nH]nc(-c2ccccc2)n1CCc1ccccc1	64
O=C1OC(Cn2c(-c3ccccc3)n[nH]c2=S)c2ccccc21 (stereo not given)	64

Test system: metallo-β-lactamase IMP-1 (Pseudomonas aeruginosa)
Experiment: Inhibition of IMP1 (unknown origin) expressed in Escherichia coli BL21(DE3) assessed as substrate hydrolysis at 200 uM by UV-Vis spectrophotometric analysis relative to control
Settings: not given

Structure (SMILES)	inhibition [%]
Oc1ccc(CCn2c(-c3ccccc3-c3ccccc3)n[nH]c2=S)c(O)c1	< 50
COc1ccc(O)c(-c2n[nH]c(=S)n2CCc2ccc(O)cc2)c1	< 50
O=C1OC(Cn2c(-c3cccc(-c4ccccc4)c3)n[nH]c2=S)c2ccccc21 (stereo not given)	< 50
S=c1[nH]nc(-c2ccccc2)n1CCc1ccccc1	< 50
S=c1[nH]nc(-c2ccc3ccccc3c2)n1CCc1ccccc1	< 50
S=c1[nH]nc(-c2cccc(-c3ccccc3)c2)n1[C@@H]1C[C@H]1c1ccccc1	< 50
O=C1OC(Cn2c(-c3ccccc3)n[nH]c2=S)c2ccccc21 (stereo not given)	< 50

Test system: Klebsiella pneumoniae
Experiment: Antimicrobial synergistic activity against blaVIM-1-producing multidrug-resistant Klebsiella pneumoniae 7023 clinical isolate assessed as meropenem MIC at 32 ug/ml by CLSI based broth microdilution method (reference value: 16 ug/ml)
Assay type: functional
Settings: dose 32 µg/ml

Structure (SMILES)	MIC [µg/mL]
COc1ccc(O)c(-c2n[nH]c(=S)n2CCc2ccc(O)cc2)c1	2
S=c1[nH]nc(-c2ccccc2)n1CCc1ccccc1	2
O=C1OC(Cn2c(-c3ccccc3)n[nH]c2=S)c2ccccc21 (stereo not given)	2

Test system: metallo-β-lactamase IMP-1 (Pseudomonas aeruginosa)
Experiment: Inhibition of IMP1 (unknown origin) expressed in Escherichia coli BL21(DE3) assessed as substrate hydrolysis at 100 uM by UV-Vis spectrophotometric analysis relative to control
Settings: not given

Structure (SMILES)	inhibition [%]
Oc1ccc(CCn2c(-c3ccccc3-c3ccccc3)n[nH]c2=S)c(O)c1	< 30
O=C1OC(Cn2c(-c3ccc(-c4ccccc4)cc3)n[nH]c2=S)c2ccccc21 (stereo not given)	48
COc1ccc(O)c(-c2n[nH]c(=S)n2CCc2ccc(O)cc2)c1	< 30
O=C1OC(Cn2c(-c3cccc(-c4ccccc4)c3)n[nH]c2=S)c2ccccc21 (stereo not given)	< 30
S=c1[nH]nc(-c2ccccc2)n1CCc1ccccc1	< 30
CC(Cn1c(-c2ccccc2)n[nH]c1=S)c1ccccc1 (stereo not given)	55
S=c1[nH]nc(-c2ccc3ccccc3c2)n1CCc1ccccc1	< 30
S=c1[nH]nc(-c2cccc(-c3ccccc3)c2)n1[C@@H]1C[C@H]1c1ccccc1	< 30
O=C1OC(Cn2c(-c3ccccc3)n[nH]c2=S)c2ccccc21 (stereo not given)	< 30
O=C(NCc1ccccc1)c1ccccc1CCn1c(-c2ccccc2)n[nH]c1=S	45

Test system: not listed separately
Experiment: Binding affinity to VIM-4 (unknown origin) expressed in Escherichia coli BL21(DE3) assessed as inhibition constant by measuring rate of substrate hydrolysis by UV-Vis spectrophotometric analysis
Settings: not given
How it was run: as §2

Structure (SMILES)	Ki [µM]
Oc1ccc(CCn2c(-c3ccccc3-c3ccccc3)n[nH]c2=S)c(O)c1	60
COc1ccc(O)c(-c2n[nH]c(=S)n2CCc2ccc(O)cc2)c1	1.9
S=c1[nH]nc(-c2ccccc2)n1CCc1ccccc1	2.1
O=C1OC(Cn2c(-c3ccccc3)n[nH]c2=S)c2ccccc21 (stereo not given)	7.8

Test system: metallo-β-lactamase VIM-2 (Pseudomonas aeruginosa)
Experiment: Inhibition of VIM-2 (unknown origin) expressed in Escherichia coli BL21(DE3) assessed as substrate hydrolysis at 200 uM by UV-Vis spectrophotometric analysis relative to control
Settings: not given

Structure (SMILES)	inhibition [%]
O=C1OC(Cn2c(-c3ccc(-c4ccccc4)cc3)n[nH]c2=S)c2ccccc21 (stereo not given)	< 50
O=C1OC(Cn2c(-c3cccc(-c4ccccc4)c3)n[nH]c2=S)c2ccccc21 (stereo not given)	< 50
S=c1[nH]nc(-c2ccccc2)n1CCc1ccccc1	< 50
CC(Cn1c(-c2ccccc2)n[nH]c1=S)c1ccccc1 (stereo not given)	< 50
S=c1[nH]nc(-c2ccc3ccccc3c2)n1CCc1ccccc1	< 50
S=c1[nH]nc(-c2cccc(-c3ccccc3)c2)n1[C@@H]1C[C@H]1c1ccccc1	< 50
O=C1OC(Cn2c(-c3ccccc3)n[nH]c2=S)c2ccccc21 (stereo not given)	< 50
O=C(NCc1ccccc1)c1ccccc1CCn1c(-c2ccccc2)n[nH]c1=S	< 50

Test system: metallo-β-lactamase VIM-4 (Pseudomonas aeruginosa)
Experiment: Inhibition of VIM-4 (unknown origin) expressed in Escherichia coli BL21(DE3) assessed as substrate hydrolysis at 200 uM by UV-Vis spectrophotometric analysis relative to control
Settings: not given

Structure (SMILES)	inhibition [%]
CC(Cn1c(-c2ccccc2)n[nH]c1=S)c1ccccc1 (stereo not given)	< 50
S=c1[nH]nc(-c2ccc3ccccc3c2)n1CCc1ccccc1	< 50
S=c1[nH]nc(-c2cccc(-c3ccccc3)c2)n1[C@@H]1C[C@H]1c1ccccc1	< 50
O=C(NCc1ccccc1)c1ccccc1CCn1c(-c2ccccc2)n[nH]c1=S	< 50

Target: Metallo-beta-lactamase type 2 (Bacteria, UniProt C7C422)
Sequence (C7C422 whole entry): as above
Experiment: Binding affinity to NDM1 (unknown origin) expressed in Escherichia coli BL21(DE3) assessed as inhibition constant by measuring rate of substrate hydrolysis by UV-Vis spectrophotometric analysis
Settings: read-out: Ki
How it was run: as §2

Structure (SMILES)	Ki [µM]
Oc1ccc(CCn2c(-c3ccccc3-c3ccccc3)n[nH]c2=S)c(O)c1	15.2

Target: Metallo-beta-lactamase type 2 (Bacteria) (UniProt C7C422)
Experiment: Inhibition of NDM1 (unknown origin) expressed in Escherichia coli BL21(DE3) assessed as substrate hydrolysis at 200 uM by UV-Vis spectrophotometric analysis relative to control
Settings: not given
How it was run: as §1

Structure (SMILES)	inhibition [%]
O=C1OC(Cn2c(-c3ccc(-c4ccccc4)cc3)n[nH]c2=S)c2ccccc21 (stereo not given)	< 50
COc1ccc(O)c(-c2n[nH]c(=S)n2CCc2ccc(O)cc2)c1	< 50
O=C1OC(Cn2c(-c3cccc(-c4ccccc4)c3)n[nH]c2=S)c2ccccc21 (stereo not given)	< 50
S=c1[nH]nc(-c2ccccc2)n1CCc1ccccc1	< 50
CC(Cn1c(-c2ccccc2)n[nH]c1=S)c1ccccc1 (stereo not given)	< 50
S=c1[nH]nc(-c2ccc3ccccc3c2)n1CCc1ccccc1	< 50
